Assay results: ChEMBL document CHEMBL3407400, “Design, synthesis and biological evaluations of chirally pure 1,2,3,4-tertrahydroisoquinoline analogs as anti-cancer agents” (Eur J Med Chem, 2015)

Test system: A549
Experiment: Anticancer activity against human A549 cells after 48 hrs by MTT assay
Assay type: functional, cell-based
Settings: A549, 48 h
Summary of the method: (§1)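 Cell lines held in DMEM or MEM with 10% FBS and antibiotic-antimycotic at 37 °C, 5% CO2. Cells seeded at 1 × 10⁴ per well in DMEM with 10% FBS and left 24 h. Compounds diluted in medium and added alongside vehicle control for 48 h. MTT (5 mg/mL) added for 4 h, formazan dissolved in DMSO, absorbance read at 570 nm.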

IC50	SMILES
6.91 µM	Cc1ccc(S(=O)(=O)N[C@@H](Cc2ccccc2)C(=O)N2Cc3ccccc3[C@@H](OCc3ccccc3)[C@@H]2CO)cc1
7.37 µM	Cc1ccc(S(=O)(=O)N[C@@H](C)C(=O)N2Cc3ccccc3[C@@H](OCc3ccccc3)[C@@H]2CO)cc1
32.3 µM	O=C(/C=C/c1ccc(F)cc1)N1Cc2ccccc2[C@@H](OCc2ccccc2)[C@@H]1CO
6.03 µM	Cc1ccc(S(=O)(=O)NCC(=O)N2Cc3ccccc3[C@@H](OCc3ccccc3)[C@@H]2CO)cc1
6.46 µM	COc1ccc(C(=O)N2Cc3ccccc3[C@@H](OCc3ccccc3)[C@@H]2CO)c(O)c1
5.62 µM	O=C(/C=C/c1ccc([N+](=O)[O-])cc1)N1Cc2ccccc2[C@@H](OCc2ccccc2)[C@@H]1CO
37.1 µM	Cc1ccc(S(=O)(=O)Nc2ccccc2C(=O)N2Cc3ccccc3[C@@H](OCc3ccccc3)[C@@H]2CO)cc1
63 µM	COc1cc(/C=C/C(=O)N2Cc3ccccc3[C@@H](OCc3ccccc3)[C@@H]2CO)ccc1O
13.7 µM	Cc1ccc(S(=O)(=O)N2C[C@H]3[C@H](OCc4ccccc4)c4ccccc4CN3C(=O)[C@@H]2Cc2ccccc2)cc1

Test system: MCF7
Experiment: Anticancer activity against human MCF7 cells after 48 hrs by MTT assay
Assay type: functional, cell-based
Settings: MCF7, 48 h
Summary of the method: as §1

IC50	SMILES
8.71 µM	Cc1ccc(S(=O)(=O)N[C@@H](Cc2ccccc2)C(=O)N2Cc3ccccc3[C@@H](OCc3ccccc3)[C@@H]2CO)cc1
14.8 µM	Cc1ccc(S(=O)(=O)N[C@@H](C)C(=O)N2Cc3ccccc3[C@@H](OCc3ccccc3)[C@@H]2CO)cc1
57.3 µM	O=C(/C=C/c1ccc(F)cc1)N1Cc2ccccc2[C@@H](OCc2ccccc2)[C@@H]1CO
11.5 µM	Cc1ccc(S(=O)(=O)NCC(=O)N2Cc3ccccc3[C@@H](OCc3ccccc3)[C@@H]2CO)cc1
21.8 µM	COc1ccc(C(=O)N2Cc3ccccc3[C@@H](OCc3ccccc3)[C@@H]2CO)c(O)c1
24.4 µM	O=C(/C=C/c1ccc([N+](=O)[O-])cc1)N1Cc2ccccc2[C@@H](OCc2ccccc2)[C@@H]1CO
79.4 µM	Cc1ccc(S(=O)(=O)Nc2ccccc2C(=O)N2Cc3ccccc3[C@@H](OCc3ccccc3)[C@@H]2CO)cc1
37.3 µM	COc1cc(/C=C/C(=O)N2Cc3ccccc3[C@@H](OCc3ccccc3)[C@@H]2CO)ccc1O
17.6 µM	Cc1ccc(S(=O)(=O)N2C[C@H]3[C@H](OCc4ccccc4)c4ccccc4CN3C(=O)[C@@H]2Cc2ccccc2)cc1

Test system: HeLa
Experiment: Anticancer activity against human HeLa cells after 48 hrs by MTT assay
Assay type: functional, cell-based
Settings: not given
Summary of the method: as §1

IC50	SMILES
2.29 µM	COc1cccc2c1C(=O)c1c(O)c3c(c(O)c1C2=O)C[C@@](O)(C(=O)CO)C[C@@H]3O[C@H]1C[C@H](N)[C@H](O)[C@H](C)O1 [DOXORUBICIN]
12.3 µM	Cc1ccc(S(=O)(=O)N[C@@H](Cc2ccccc2)C(=O)N2Cc3ccccc3[C@@H](OCc3ccccc3)[C@@H]2CO)cc1
21 µM	Cc1ccc(S(=O)(=O)N[C@@H](C)C(=O)N2Cc3ccccc3[C@@H](OCc3ccccc3)[C@@H]2CO)cc1
58.3 µM	O=C(/C=C/c1ccc(F)cc1)N1Cc2ccccc2[C@@H](OCc2ccccc2)[C@@H]1CO
15.1 µM	Cc1ccc(S(=O)(=O)NCC(=O)N2Cc3ccccc3[C@@H](OCc3ccccc3)[C@@H]2CO)cc1
12.5 µM	COc1ccc(C(=O)N2Cc3ccccc3[C@@H](OCc3ccccc3)[C@@H]2CO)c(O)c1
26.8 µM	O=C(/C=C/c1ccc([N+](=O)[O-])cc1)N1Cc2ccccc2[C@@H](OCc2ccccc2)[C@@H]1CO
56.3 µM	Cc1ccc(S(=O)(=O)Nc2ccccc2C(=O)N2Cc3ccccc3[C@@H](OCc3ccccc3)[C@@H]2CO)cc1
67.6 µM	COc1cc(/C=C/C(=O)N2Cc3ccccc3[C@@H](OCc3ccccc3)[C@@H]2CO)ccc1O
20.3 µM	Cc1ccc(S(=O)(=O)N2C[C@H]3[C@H](OCc4ccccc4)c4ccccc4CN3C(=O)[C@@H]2Cc2ccccc2)cc1

Test system: HepG2
Experiment: Anticancer activity against human HepG2 cells after 48 hrs by MTT assay
Assay type: functional, cell-based
Settings: HepG2, 48 h
Summary of the method: as §1

IC50	SMILES
2.24 µM	Cc1ccc(S(=O)(=O)N[C@@H](Cc2ccccc2)C(=O)N2Cc3ccccc3[C@@H](OCc3ccccc3)[C@@H]2CO)cc1
5.37 µM	Cc1ccc(S(=O)(=O)N[C@@H](C)C(=O)N2Cc3ccccc3[C@@H](OCc3ccccc3)[C@@H]2CO)cc1
24.6 µM	O=C(/C=C/c1ccc(F)cc1)N1Cc2ccccc2[C@@H](OCc2ccccc2)[C@@H]1CO
5.05 µM	Cc1ccc(S(=O)(=O)NCC(=O)N2Cc3ccccc3[C@@H](OCc3ccccc3)[C@@H]2CO)cc1
11.4 µM	COc1ccc(C(=O)N2Cc3ccccc3[C@@H](OCc3ccccc3)[C@@H]2CO)c(O)c1
5.37 µM	O=C(/C=C/c1ccc([N+](=O)[O-])cc1)N1Cc2ccccc2[C@@H](OCc2ccccc2)[C@@H]1CO
57.5 µM	Cc1ccc(S(=O)(=O)Nc2ccccc2C(=O)N2Cc3ccccc3[C@@H](OCc3ccccc3)[C@@H]2CO)cc1
79.4 µM	COc1cc(/C=C/C(=O)N2Cc3ccccc3[C@@H](OCc3ccccc3)[C@@H]2CO)ccc1O
10.8 µM	Cc1ccc(S(=O)(=O)N2C[C@H]3[C@H](OCc4ccccc4)c4ccccc4CN3C(=O)[C@@H]2Cc2ccccc2)cc1

Test system: DU-145
Experiment: Anticancer activity against human DU145 cells after 48 hrs by MTT assay
Assay type: functional, cell-based
Settings: DU-145, 48 h
Summary of the method: as §1

IC50	SMILES
1.3 µM	COc1cccc2c1C(=O)c1c(O)c3c(c(O)c1C2=O)C[C@@](O)(C(=O)CO)C[C@@H]3O[C@H]1C[C@H](N)[C@H](O)[C@H](C)O1 [DOXORUBICIN]
1.26 µM	Cc1ccc(S(=O)(=O)N[C@@H](Cc2ccccc2)C(=O)N2Cc3ccccc3[C@@H](OCc3ccccc3)[C@@H]2CO)cc1
4.67 µM	Cc1ccc(S(=O)(=O)N[C@@H](C)C(=O)N2Cc3ccccc3[C@@H](OCc3ccccc3)[C@@H]2CO)cc1
29.3 µM	O=C(/C=C/c1ccc(F)cc1)N1Cc2ccccc2[C@@H](OCc2ccccc2)[C@@H]1CO
3.8 µM	Cc1ccc(S(=O)(=O)NCC(=O)N2Cc3ccccc3[C@@H](OCc3ccccc3)[C@@H]2CO)cc1
9.77 µM	COc1ccc(C(=O)N2Cc3ccccc3[C@@H](OCc3ccccc3)[C@@H]2CO)c(O)c1
4.07 µM	O=C(/C=C/c1ccc([N+](=O)[O-])cc1)N1Cc2ccccc2[C@@H](OCc2ccccc2)[C@@H]1CO
39.8 µM	Cc1ccc(S(=O)(=O)Nc2ccccc2C(=O)N2Cc3ccccc3[C@@H](OCc3ccccc3)[C@@H]2CO)cc1
41.3 µM	COc1cc(/C=C/C(=O)N2Cc3ccccc3[C@@H](OCc3ccccc3)[C@@H]2CO)ccc1O
7.41 µM	Cc1ccc(S(=O)(=O)N2C[C@H]3[C@H](OCc4ccccc4)c4ccccc4CN3C(=O)[C@@H]2Cc2ccccc2)cc1
